According to ChEMBL document CHEMBL1140082, “Design, synthesis, and biological evaluation of potent c-Met inhibitors” (J Med Chem, 2008):

Legend:
[1] = molecular target: Serine/threonine-protein kinase pim-1 (Homo sapiens, UniProt P11309); experiment: Inhibition of PIM1 kinase
[2] = molecular target: Hepatocyte growth factor receptor (Homo sapiens, UniProt P08581); experiment: Inhibition of cMet by HTRF assay
Aurora kinase A = molecular target: T1, Aurora kinase A (Homo sapiens, UniProt O14965); experiment: Inhibition of Aurora2
T1 sequence (O14965 whole entry): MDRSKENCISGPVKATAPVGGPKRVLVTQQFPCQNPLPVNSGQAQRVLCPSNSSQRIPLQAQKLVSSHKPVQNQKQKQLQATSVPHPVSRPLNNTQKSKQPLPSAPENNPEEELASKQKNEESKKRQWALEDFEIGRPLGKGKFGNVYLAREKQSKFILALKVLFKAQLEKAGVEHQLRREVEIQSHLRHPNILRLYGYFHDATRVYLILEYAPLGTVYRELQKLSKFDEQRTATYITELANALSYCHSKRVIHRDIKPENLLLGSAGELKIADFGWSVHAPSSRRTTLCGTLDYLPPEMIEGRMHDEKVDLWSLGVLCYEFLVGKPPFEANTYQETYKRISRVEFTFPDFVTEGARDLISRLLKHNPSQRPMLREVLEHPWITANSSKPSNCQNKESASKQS

[3] = molecular target: T2, Tyrosine-protein kinase JAK3 (Homo sapiens, UniProt P52333); experiment: Inhibition of JAK3
T2 sequence (P52333 whole entry): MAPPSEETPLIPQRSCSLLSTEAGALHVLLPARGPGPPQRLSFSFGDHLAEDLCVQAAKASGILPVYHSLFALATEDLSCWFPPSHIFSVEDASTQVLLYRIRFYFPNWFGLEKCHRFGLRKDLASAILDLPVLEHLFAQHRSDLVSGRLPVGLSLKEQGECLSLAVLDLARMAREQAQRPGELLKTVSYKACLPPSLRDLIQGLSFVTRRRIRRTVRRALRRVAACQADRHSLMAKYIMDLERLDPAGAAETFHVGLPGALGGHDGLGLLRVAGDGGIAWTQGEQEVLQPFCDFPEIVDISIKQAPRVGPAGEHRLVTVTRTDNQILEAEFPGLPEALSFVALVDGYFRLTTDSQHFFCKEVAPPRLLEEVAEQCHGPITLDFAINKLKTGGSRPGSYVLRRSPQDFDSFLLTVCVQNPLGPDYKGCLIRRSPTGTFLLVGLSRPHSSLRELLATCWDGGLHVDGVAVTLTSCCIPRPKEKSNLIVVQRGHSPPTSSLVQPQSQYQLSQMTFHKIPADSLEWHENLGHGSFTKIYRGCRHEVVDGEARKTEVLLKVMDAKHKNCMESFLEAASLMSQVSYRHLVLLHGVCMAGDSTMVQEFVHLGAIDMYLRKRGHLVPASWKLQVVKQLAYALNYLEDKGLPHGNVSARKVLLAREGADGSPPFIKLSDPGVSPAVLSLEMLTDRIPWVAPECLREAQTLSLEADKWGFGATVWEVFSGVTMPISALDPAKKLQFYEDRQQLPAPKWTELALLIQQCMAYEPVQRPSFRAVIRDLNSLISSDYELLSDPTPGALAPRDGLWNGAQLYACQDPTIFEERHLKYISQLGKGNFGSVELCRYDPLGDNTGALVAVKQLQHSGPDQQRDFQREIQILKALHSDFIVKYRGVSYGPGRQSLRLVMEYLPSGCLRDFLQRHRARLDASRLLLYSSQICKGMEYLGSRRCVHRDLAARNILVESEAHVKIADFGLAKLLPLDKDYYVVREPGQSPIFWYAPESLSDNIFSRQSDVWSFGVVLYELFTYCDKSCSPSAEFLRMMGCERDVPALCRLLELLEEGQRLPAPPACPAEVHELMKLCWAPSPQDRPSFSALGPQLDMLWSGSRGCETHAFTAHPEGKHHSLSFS

[4] = Bioavailability in iv dosed rat; format: ADME, organism-based; details: in vivo
[5] = Clearance in iv dosed rat; format: ADME, organism-based; details: in vivo
[6] = Inhibition of P38 kinase
[7] = molecular target: cAMP-dependent protein kinase catalytic subunit alpha (Homo sapiens, UniProt P17612); experiment: Inhibition of PKAalpha
[8] = Half life in iv dosed rat; format: ADME, organism-based; details: in vivo
[9] = molecular target: Vascular endothelial growth factor receptor 2 (Homo sapiens, UniProt P35968); experiment: Inhibition of phosphorylated KDR by HTRF assay
In short: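 HTRF assay against KDR kinase with 10-point serial dilution. ATP at two-thirds of the experimentally determined Km (Eadie-Hofstee and Lineweaver-Burke). Ki derived from the IC50.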

[10] = molecular target: Tyrosine-protein kinase Lck (Homo sapiens, UniProt P06239); experiment: Inhibition of LCK
Sequence of Tyrosine-protein kinase Lck (P06239 whole entry): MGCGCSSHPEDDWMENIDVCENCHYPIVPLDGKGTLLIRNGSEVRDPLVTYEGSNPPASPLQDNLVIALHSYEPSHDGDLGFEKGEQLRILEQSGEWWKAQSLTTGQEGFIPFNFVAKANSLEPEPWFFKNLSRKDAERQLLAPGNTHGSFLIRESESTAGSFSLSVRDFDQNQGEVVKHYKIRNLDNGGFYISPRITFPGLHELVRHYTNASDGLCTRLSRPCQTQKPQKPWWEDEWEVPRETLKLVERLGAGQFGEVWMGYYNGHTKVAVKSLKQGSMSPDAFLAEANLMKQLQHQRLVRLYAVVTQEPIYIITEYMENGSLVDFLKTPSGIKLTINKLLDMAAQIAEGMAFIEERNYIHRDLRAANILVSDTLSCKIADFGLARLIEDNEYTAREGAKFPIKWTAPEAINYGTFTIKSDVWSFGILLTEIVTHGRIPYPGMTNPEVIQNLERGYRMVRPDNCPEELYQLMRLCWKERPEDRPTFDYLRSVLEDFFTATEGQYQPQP

[11] = molecular target: Ribosomal protein S6 kinase alpha-5 (Homo sapiens, UniProt O75582); experiment: Inhibition of MSK1
[12] = molecular target: Fibroblast growth factor receptor 2 (Homo sapiens, UniProt P21802); experiment: Inhibition of FGFRK2
[13] = molecular target: Mitogen-activated protein kinase 9 (Homo sapiens, UniProt P45984); experiment: Inhibition of JNK2
[14] = molecular target: Ribosomal protein S6 kinase beta-1 (Homo sapiens, UniProt P23443); experiment: Inhibition of P70S6
Sequence of Ribosomal protein S6 kinase beta-1 (P23443 whole entry): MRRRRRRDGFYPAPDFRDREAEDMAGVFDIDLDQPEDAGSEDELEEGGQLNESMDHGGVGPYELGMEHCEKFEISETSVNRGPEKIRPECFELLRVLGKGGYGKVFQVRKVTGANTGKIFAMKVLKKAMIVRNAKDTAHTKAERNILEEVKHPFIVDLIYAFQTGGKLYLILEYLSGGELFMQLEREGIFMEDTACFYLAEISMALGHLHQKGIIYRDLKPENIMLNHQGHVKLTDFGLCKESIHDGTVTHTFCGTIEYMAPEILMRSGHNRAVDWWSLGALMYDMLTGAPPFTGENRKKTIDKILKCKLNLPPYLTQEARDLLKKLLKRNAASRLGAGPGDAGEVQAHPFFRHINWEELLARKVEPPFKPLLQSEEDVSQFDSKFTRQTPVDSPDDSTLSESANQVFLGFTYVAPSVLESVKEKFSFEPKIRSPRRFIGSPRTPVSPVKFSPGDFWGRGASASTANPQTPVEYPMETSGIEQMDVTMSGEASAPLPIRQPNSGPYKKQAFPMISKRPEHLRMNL

[15] = molecular target: Macrophage-stimulating protein receptor (Homo sapiens, UniProt Q04912); experiment: Inhibition of phosphorylated RON
Sequence of Macrophage-stimulating protein receptor (Q04912 25-304 limits assumed): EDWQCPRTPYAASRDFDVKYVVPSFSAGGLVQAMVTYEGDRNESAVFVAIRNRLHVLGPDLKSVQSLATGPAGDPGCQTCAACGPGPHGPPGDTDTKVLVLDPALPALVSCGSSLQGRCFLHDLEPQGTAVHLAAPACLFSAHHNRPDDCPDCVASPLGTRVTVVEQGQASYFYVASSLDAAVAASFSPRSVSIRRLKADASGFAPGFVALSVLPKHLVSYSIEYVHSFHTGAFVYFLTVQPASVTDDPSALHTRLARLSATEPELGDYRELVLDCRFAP
Sequence of Macrophage-stimulating protein receptor (Q04912 310-1400 limits assumed): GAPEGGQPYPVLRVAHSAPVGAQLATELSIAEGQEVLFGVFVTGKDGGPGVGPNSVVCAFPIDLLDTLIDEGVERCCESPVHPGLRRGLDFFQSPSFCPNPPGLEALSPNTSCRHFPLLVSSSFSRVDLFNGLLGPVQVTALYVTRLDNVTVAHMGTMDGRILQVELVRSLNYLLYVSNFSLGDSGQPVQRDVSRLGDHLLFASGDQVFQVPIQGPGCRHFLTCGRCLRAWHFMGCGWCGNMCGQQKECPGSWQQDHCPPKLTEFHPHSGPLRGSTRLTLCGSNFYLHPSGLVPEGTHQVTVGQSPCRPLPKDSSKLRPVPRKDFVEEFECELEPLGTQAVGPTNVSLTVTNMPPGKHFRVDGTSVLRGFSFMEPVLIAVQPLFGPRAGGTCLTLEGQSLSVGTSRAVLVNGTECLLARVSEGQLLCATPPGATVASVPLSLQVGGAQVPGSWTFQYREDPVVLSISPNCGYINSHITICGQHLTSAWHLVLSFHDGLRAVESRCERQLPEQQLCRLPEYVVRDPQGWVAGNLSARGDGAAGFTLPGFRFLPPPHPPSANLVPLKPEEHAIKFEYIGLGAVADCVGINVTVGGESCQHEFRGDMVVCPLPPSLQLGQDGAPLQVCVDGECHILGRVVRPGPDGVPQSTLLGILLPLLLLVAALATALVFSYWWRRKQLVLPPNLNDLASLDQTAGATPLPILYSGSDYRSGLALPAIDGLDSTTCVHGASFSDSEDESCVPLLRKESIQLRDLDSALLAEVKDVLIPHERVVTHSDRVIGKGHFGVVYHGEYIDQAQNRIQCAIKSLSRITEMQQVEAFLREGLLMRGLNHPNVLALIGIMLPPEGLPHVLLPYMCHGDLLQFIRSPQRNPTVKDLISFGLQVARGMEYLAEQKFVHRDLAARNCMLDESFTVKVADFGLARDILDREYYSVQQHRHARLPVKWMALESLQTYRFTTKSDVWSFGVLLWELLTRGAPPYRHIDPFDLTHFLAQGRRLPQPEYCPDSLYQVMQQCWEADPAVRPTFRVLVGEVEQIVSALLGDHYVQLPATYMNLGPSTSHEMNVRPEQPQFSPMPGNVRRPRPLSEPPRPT

[16] = molecular target: Mitogen-activated protein kinase 3 (Homo sapiens, UniProt P27361); experiment: Inhibition of ERK1
Sequence of Mitogen-activated protein kinase 3 (P27361 whole entry): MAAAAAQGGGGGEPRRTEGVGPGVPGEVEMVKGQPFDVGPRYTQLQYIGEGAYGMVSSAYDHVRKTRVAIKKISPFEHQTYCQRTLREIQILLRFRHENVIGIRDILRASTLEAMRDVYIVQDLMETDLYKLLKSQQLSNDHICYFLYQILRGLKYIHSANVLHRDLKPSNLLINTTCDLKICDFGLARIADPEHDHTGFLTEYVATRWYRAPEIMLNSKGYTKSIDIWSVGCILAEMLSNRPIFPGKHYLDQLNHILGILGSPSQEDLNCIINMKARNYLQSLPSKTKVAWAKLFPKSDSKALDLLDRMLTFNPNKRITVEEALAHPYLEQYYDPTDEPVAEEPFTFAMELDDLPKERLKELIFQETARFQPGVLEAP

[17] = molecular target: Vascular endothelial growth factor receptor 3 (Homo sapiens, UniProt P35916); experiment: Inhibition of Flt4 kinase
[18] = molecular target: Tyrosine-protein kinase JAK2 (Homo sapiens, UniProt O60674); experiment: Inhibition of JAK2
[19] = molecular target: Macrophage colony-stimulating factor 1 receptor (Homo sapiens, UniProt P07333); experiment: Inhibition of cFMS kinase
[20] = molecular target: Vascular endothelial growth factor receptor 1 (Homo sapiens, UniProt P17948); experiment: Inhibition of Flt1 kinase
Sequence of Vascular endothelial growth factor receptor 1 (P17948 whole entry): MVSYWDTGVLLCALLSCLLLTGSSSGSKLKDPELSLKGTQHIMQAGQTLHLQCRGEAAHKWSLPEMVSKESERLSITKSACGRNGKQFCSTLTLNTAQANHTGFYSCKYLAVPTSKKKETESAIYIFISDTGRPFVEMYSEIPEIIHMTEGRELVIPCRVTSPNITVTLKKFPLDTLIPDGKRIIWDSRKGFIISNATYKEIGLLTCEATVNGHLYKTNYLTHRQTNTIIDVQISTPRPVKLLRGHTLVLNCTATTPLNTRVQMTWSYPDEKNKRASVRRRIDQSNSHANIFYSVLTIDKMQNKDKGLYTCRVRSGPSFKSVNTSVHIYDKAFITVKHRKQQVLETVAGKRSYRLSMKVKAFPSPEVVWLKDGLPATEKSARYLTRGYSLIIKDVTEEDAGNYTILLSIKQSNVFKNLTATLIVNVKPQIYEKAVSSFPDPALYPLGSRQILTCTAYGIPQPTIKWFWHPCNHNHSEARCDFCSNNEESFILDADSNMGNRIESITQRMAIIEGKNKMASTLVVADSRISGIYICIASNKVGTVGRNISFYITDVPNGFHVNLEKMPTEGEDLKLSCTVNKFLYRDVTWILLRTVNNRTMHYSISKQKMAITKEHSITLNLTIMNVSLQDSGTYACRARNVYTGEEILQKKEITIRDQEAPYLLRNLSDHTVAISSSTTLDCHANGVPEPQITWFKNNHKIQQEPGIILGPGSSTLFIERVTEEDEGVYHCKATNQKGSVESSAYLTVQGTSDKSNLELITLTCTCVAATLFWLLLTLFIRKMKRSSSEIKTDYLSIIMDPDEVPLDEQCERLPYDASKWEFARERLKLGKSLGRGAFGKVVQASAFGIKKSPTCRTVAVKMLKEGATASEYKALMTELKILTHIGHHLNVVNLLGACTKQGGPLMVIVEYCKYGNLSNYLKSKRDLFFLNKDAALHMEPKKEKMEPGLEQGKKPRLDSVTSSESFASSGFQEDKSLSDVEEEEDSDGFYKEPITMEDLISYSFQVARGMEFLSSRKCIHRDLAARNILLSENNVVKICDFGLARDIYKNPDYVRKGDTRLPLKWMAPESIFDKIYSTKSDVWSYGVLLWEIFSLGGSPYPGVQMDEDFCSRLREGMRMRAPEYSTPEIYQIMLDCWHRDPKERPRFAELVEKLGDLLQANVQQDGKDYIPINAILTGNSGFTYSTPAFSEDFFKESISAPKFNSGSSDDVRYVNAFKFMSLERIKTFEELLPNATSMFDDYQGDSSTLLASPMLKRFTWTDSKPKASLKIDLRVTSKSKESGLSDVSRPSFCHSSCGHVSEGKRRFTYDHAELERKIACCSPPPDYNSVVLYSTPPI

[21] = molecular target: Tyrosine-protein kinase BTK (Homo sapiens, UniProt Q06187); experiment: Inhibition of BTK
Mus musculus = experiment: Inhibition of human recombinant HGF-induced cMet phosphorylation in po or ip dosed BALB/c mouse liver after 2 hrs
[22] = Volume of distribution in iv dosed rat; format: ADME, organism-based; details: in vivo
[23] = Inhibition of IGFR
[24] = molecular target: Cyclin-dependent kinase 5 (Homo sapiens, UniProt Q00535); experiment: Inhibition of CDK5
[25] = molecular target: Serine/threonine-protein kinase pim-2 (Homo sapiens, UniProt Q9P1W9); experiment: Inhibition of PIM2 kinase
Sequence of Serine/threonine-protein kinase pim-2 (Q9P1W9 whole entry): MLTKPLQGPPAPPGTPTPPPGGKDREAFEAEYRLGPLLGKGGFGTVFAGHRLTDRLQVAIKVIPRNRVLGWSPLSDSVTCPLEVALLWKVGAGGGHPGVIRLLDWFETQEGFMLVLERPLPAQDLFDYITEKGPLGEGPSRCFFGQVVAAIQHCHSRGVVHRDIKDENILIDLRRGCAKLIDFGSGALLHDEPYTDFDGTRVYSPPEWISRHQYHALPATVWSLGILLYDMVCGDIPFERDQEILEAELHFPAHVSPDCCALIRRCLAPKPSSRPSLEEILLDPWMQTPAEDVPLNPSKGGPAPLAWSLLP

[26] = Inhibition of FGFRK
Angiopoietin-1 receptor = Angiopoietin-1 receptor (Homo sapiens, UniProt Q02763); experiment: Inhibition of Tie2 kinase
[27] = molecular target: Tyrosine-protein kinase ZAP-70 (Homo sapiens, UniProt P43403); experiment: Inhibition of ZAP70
[28] = molecular target: RAC-alpha serine/threonine-protein kinase (Homo sapiens, UniProt P31749); experiment: Inhibition of PKBalpha

Sequence of Serine/threonine-protein kinase pim-1 (P11309 whole entry): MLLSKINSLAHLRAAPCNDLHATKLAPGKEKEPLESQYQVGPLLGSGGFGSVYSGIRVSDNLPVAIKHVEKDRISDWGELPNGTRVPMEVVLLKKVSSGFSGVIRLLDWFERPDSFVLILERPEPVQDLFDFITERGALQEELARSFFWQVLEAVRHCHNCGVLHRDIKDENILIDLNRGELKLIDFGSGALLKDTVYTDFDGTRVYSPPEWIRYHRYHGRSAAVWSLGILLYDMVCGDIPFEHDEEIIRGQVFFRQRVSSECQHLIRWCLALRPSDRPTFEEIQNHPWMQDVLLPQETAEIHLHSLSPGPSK

COc1cc2c(Oc3ccc(-c4cnc(Cc5ccccc5)n(C)c4=O)cc3F)ccnc2cc1OCCCN1CCOCC1
IC50 [1]: > 30 µM | Ki [2]: 8.9 nM | IC50 (Aurora kinase A): 116 nM | IC50 [3]: > 8.3 µM | bioavailability [4]: 100% | clearance [5]: 9.33 mL/min/kg | IC50 [6]: > 25 µM | IC50 [7]: > 100 µM | half-life [8]: 144 min | Ki [9]: 422 nM | IC50 [10]: 8 nM | IC50 [11]: > 100 µM | IC50 [12]: > 1000 nM | IC50 [13]: > 100 µM | IC50 [14]: 10 µM | Ki [15]: 195 nM | IC50 [16]: > 100 µM | IC50 [17]: 120 nM | IC50 [18]: > 25 µM | IC50 [19]: 37 nM | IC50 [20]: > 1000 nM | IC50 [21]: 19 nM | ED90 (Mus musculus): 100 mg/kg | Vd [22]: 3.4 L/kg | Ki [23]: 1450 nM | IC50 [24]: > 100 µM | IC50 [25]: > 25 µM | IC50 [26]: > 1000 nM | IC50 (Angiopoietin-1 receptor): 285 nM | IC50 [27]: > 5.4 µM | IC50 [28]: > 100 µM
